Cardio protect = protects H9c2 cardiomyocytes from peroxide injury | protection from H2O2 cell death, % at 20 µM | H2O2 injury protection, ATPLite, 2 h | 360,000 compounds, 0.63% hits | AID 588492;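 active means compounds giving at least 50% protection of heart cells from peroxide-induced death in the single-dose screen, raw or plate-pattern-corrected value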;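 further: 0% = DMSO wells with peroxide and 100% = DMSO wells without peroxide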
hiPSC survival = increases survival of single human iPS cells; hiPSC single-cell survival, ATPlite luminescence; 100% = ROCK inhibitor wells, 0% = DMSO; survival enhancement, % at 20 µM; 360,000 compounds, 0.044% hits; AID 602274; in the data active means survival enhancement above about 18%;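 further: cells exposed to compounds for 16 hours before the ATP read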
CRFBP-R2 block = CRF-BP/CRF-R2 complex antagonism; HEK293 CRF-R2/CRF-BP, CRF-induced calcium fluorescence; inhibition, % at 11.8 µM; 350,000 compounds, 0.59% hits; AID 588475;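 active means inhibition of the ligand-induced calcium signal above about 50% at the single tested concentration, limit read from the data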
UCH37 DUB inh = human UCH37 deubiquitinating enzyme inhibition; inhibition, % (no concentration beside the values); purified proteasome/UCH37, Ub-AMC cleavage fluorescence; 330,000 compounds, 0.33% hits;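 active means mean inhibition over replicate wells above about 20%, limit read from the data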;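 further: 0% = compound-free wells with enzyme and 100% = wells lacking proteasome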
Target sequence (Q9Y5K5 whole entry, looked up): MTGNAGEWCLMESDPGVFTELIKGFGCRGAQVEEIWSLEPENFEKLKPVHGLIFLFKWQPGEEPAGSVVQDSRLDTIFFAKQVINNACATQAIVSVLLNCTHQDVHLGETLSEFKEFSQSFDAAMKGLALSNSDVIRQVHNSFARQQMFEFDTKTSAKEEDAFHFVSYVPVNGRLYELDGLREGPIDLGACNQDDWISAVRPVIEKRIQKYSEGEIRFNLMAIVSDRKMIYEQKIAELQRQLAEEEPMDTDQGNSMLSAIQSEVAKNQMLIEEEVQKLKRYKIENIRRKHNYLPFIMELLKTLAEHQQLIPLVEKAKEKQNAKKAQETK
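System: Proteasome-associated human UCH37 deubiquitinase; Input: 0.15 nM proteasome in added enzyme buffer; Also added: Ub-AMC substrate from 1 µM stock; Incubation: 30 min compound-proteasome preincubation then 25 min substrate reaction, room temperature; Detection: fluorescence, ex 355 nm, em 460 nm; Read-out: % inhibition of Ub-AMC cleavage fluorescence; Benchmarks: no-proteasome and no-compound wells.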
CRFR2-BP ag = agonists of human CRF-binding protein/CRF-R2 receptor complex. AID 588473. 350,000 compounds, 0.46% hits. activation, % at 13.2 µM. HEK293 CRF-R2/CRF-BP, calcium dye fluorescence (FLIPR); percent of saturating CRF peptide response;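 active means activation of at least 50%, plus an integration ratio under a set limit after plate pattern correction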;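 further: plate controls were neutral control wells without compound for no effect and CRF at EC100 for full effect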
MIN6 prolif-1 = induces beta-cell replication in MIN6 cells | MIN6 cells proliferation, ATPlite luminescence, 48 h; cells starved in 0.2% serum; 100% = growth in 10% serum | proliferation, % at 10 µM | 330,000 compounds, 0.29% hits;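 active means compounds whose signal lies at least 3.5 SD above the mean of all wells on their plate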;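 further: 0% = DMSO-treated cells in low-serum medium and 100% = 10% serum control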
MIN6 prolif-2 = MIN6 beta-cell replication induction, confirmed | shares compounds with MIN6 prolif-1 | MIN6 beta-cell proliferation, ATPlite luminescence, 48 h; cells kept in 0.2% serum; scaled between 0.2% and 10% serum | proliferation increase, % at 50 µM | 920 tested, under 10 active;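 active means proliferation increase above 40% at any of the four tested concentrations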
An asterisk follows results filed as active. The list is not random: actives were taken first. Their share in the collection is about 2.1%.

How did Clc1ccc(-c2nc(C=NN3CCOCC3)c3ccccn23)cc1 do in these assays?
UCH37 DUB inh: 5

How did N#CC(=NO)c1nc(-c2ccccc2)cs1 do in these assays?
UCH37 DUB inh: 6

What do the screens show for `CC(C)C(=NNS(=O)(=O)c1ccc(Br)cc1)c1cccs1`?
UCH37 DUB inh: 4

What do the screens show for `COc1cc(NC(=O)c2ccccc2F)c(OC)cc1NC(=O)CN1CCCCC1`?
Cardio protect: 2; hiPSC survival: 1; CRFBP-R2 block: -9; UCH37 DUB inh: 3; CRFR2-BP ag: 0; MIN6 prolif-1: 9.3*; MIN6 prolif-2: -6

Results for O=C(Cc1cccc([N+](=O)[O-])c1)Nc1cccc(C(=O)N2CCOCC2)c1 ?
Cardio protect: 2; hiPSC survival: -4; CRFBP-R2 block: 2; UCH37 DUB inh: -1; CRFR2-BP ag: -1; MIN6 prolif-1: 1

What do the screens show for `NC(=O)c1ccc(-n2nnnc2SCC(=O)c2ccc(O)c(O)c2)cc1`?
Cardio protect: 4; hiPSC survival: 0; CRFBP-R2 block: -9; UCH37 DUB inh: 6; CRFR2-BP ag: 0; MIN6 prolif-1: -2

What do the screens show for `Cc1oc2cc([N+](=O)[O-])c(O)c([N+](=O)[O-])c2c1C(=O)c1ccc(Cl)cc1`?
Cardio protect: -11; hiPSC survival: -1; CRFBP-R2 block: 38; UCH37 DUB inh: 17; CRFR2-BP ag: -2; MIN6 prolif-1: 1

What do the screens show for `Cc1cccc(C)c1NC(=O)CSc1nc(C2CC2)nc2ccccc12`?
Cardio protect: -5; hiPSC survival: 0; CRFBP-R2 block: -6; UCH37 DUB inh: 1; CRFR2-BP ag: 1; MIN6 prolif-1: 0.0*; MIN6 prolif-2: 2

How did CCOc1ccc(CCNS(=O)(=O)c2ccc3c(c2)N(C(C)=O)CCO3)cc1OCC do in these assays?
Cardio protect: -1; hiPSC survival: 0; CRFBP-R2 block: 3; UCH37 DUB inh: 1; CRFR2-BP ag: -1; MIN6 prolif-1: 15*; MIN6 prolif-2: -2

What do the screens show for `COc1ccc2nc(C=NNC(=O)CCCCCNC(=O)OC(C)(C)C)ccc2c1`?
UCH37 DUB inh: -142

How did COc1ccc(CCn2c(=N)c(S(=O)(=O)c3ccc(C)cc3)cc3c(=O)n4ccccc4nc32)cc1 do in these assays?
Cardio protect: 3; hiPSC survival: 0; CRFBP-R2 block: -26; UCH37 DUB inh: -5; CRFR2-BP ag: 27; MIN6 prolif-1: 13*; MIN6 prolif-2: -3

How did COC(=O)[C@H](CCSC)NC(=O)NCc1ccc(S(N)(=O)=O)cc1 do in these assays?
Cardio protect: 4; hiPSC survival: -2; CRFBP-R2 block: 10; UCH37 DUB inh: 3; CRFR2-BP ag: 6; MIN6 prolif-1: 8.2*; MIN6 prolif-2: -3

What do the screens show for `CCOC(=O)c1cn2nc(Oc3cccc(F)c3)ccc2n1`?
Cardio protect: 4; hiPSC survival: 0; CRFBP-R2 block: 62*; UCH37 DUB inh: -40; CRFR2-BP ag: 1; MIN6 prolif-1: -3

How did O=C(NN=C/C=C\c1ccco1)c1ccccn1 do in these assays?
UCH37 DUB inh: 11

What do the screens show for `Cc1cnc2ncc3sccc3c2c1`?
Cardio protect: 6; hiPSC survival: 2; CRFBP-R2 block: -2; UCH37 DUB inh: 2; CRFR2-BP ag: 1; MIN6 prolif-1: 0

How did CCCN(CCC)Cc1c(C(=O)NN=Cc2ccco2)nnn1-c1nonc1N do in these assays?
UCH37 DUB inh: 2

Results for CCOc1ccccc1-n1c(SCC(=O)N2CCCc3ccccc32)nnc1-c1cccnc1 ?
Cardio protect: 0; hiPSC survival: 0; CRFBP-R2 block: -7; UCH37 DUB inh: 2; CRFR2-BP ag: -1; MIN6 prolif-1: 6.6*; MIN6 prolif-2: -2

How did COc1cc(/C=N/NC(=O)CCOc2ccccc2C)cc(Br)c1O do in these assays?
Cardio protect: -7; hiPSC survival: -2; CRFBP-R2 block: -23; CRFR2-BP ag: 5; MIN6 prolif-1: 7.3*; MIN6 prolif-2: -4

What do the screens show for `O=C(CON=Cc1cccc([N+](=O)[O-])c1)NC1CCCCCC1`?
UCH37 DUB inh: -1

How did CSc1nc(N)nc(SC2C=CCCC2)c1C#N (stereo not drawn) do in these assays?
Cardio protect: -11; hiPSC survival: -1; CRFBP-R2 block: -1; UCH37 DUB inh: 0; CRFR2-BP ag: 1; MIN6 prolif-1: 5.9*; MIN6 prolif-2: 9

Results for CCOc1cc(C=NNC(=O)NN(C)c2ncc(C(F)(F)F)cc2Cl)ccc1O ?
UCH37 DUB inh: 5

What do the screens show for `CCOc1cc(C=NNC(N)=O)cc(Br)c1OCC(=O)Nc1ccccc1C`?
UCH37 DUB inh: -2

What do the screens show for `Cn1nc(OCC(=O)O)cc1C(F)(F)F`?
Cardio protect: 4; hiPSC survival: 0; CRFBP-R2 block: 9; UCH37 DUB inh: 5; CRFR2-BP ag: -1; MIN6 prolif-1: 6.3*; MIN6 prolif-2: 7

What do the screens show for `CC1(C)CC(=O)CC(=O)C1=NNc1c(Cl)cc(Cl)cc1Cl`?
UCH37 DUB inh: 7

Results for CCN1CCN(C(=O)Cn2ncc3ccsc3c2=O)CC1 ?
Cardio protect: 2; hiPSC survival: -1; CRFBP-R2 block: 18; UCH37 DUB inh: 1; CRFR2-BP ag: 0; MIN6 prolif-1: 9.8*; MIN6 prolif-2: 2

What do the screens show for `COC(=O)NN=Cc1cc(C)n(-c2cccc3ccccc23)c1C`?
UCH37 DUB inh: 3

What do the screens show for `Cc1ccc(-c2cc(C(F)F)n3ncc(C(=O)N4CCCc5ccccc54)c3n2)cc1`?
Cardio protect: -10; hiPSC survival: 4; CRFBP-R2 block: -13; UCH37 DUB inh: 1; CRFR2-BP ag: 1; MIN6 prolif-1: 7.8*; MIN6 prolif-2: -2

How did CCS(=O)(=O)c1ccc(Sc2nncn2C)c([N+](=O)[O-])c1 do in these assays?
Cardio protect: 8; hiPSC survival: -1; CRFBP-R2 block: -6; UCH37 DUB inh: 5; CRFR2-BP ag: 1; MIN6 prolif-1: 7.7*; MIN6 prolif-2: -6

Assay outcomes as filed in PubChem.
